These results are taken from ChEMBL document CHEMBL2177065, “14-Alkoxy- and 14-acyloxypyridomorphinans: μ agonist/δ antagonist opioid analgesics with diminished tolerance and dependence side effects” (J Med Chem, 2012).

As usually defined, the Emax is the maximal effect, on the per cent scale that the assay sets. For orientation: EC50 means the midpoint of the concentration-response curve. As a reminder, the Ki is a dissociation constant, usually derived from enzyme kinetics or from competition with a known ligand. Low readings indicate a stronger hold on the target, high ones a looser hold on the target.

Structures are written as SMILES. Activity calls are given as the source filed them.

Assay [1] has as its system Mus musculus. The experiment in a line: Antinociceptive activity in icv dosed ICR mouse assessed as warm-water tail-withdrawal latency administered bid for 3 days. The class given is functional.
Assay [2] concerns CHO. The assay is described as follows: Activity at human MOR/mouse DOR expressed in CHO cells assessed as increase in forskolin-stimulated cAMP accumulation at 30 nM after drug exposure for 20 hrs followed by washout in the presence of naloxone. The assay is classed as functional, cell-based. The procedure, abridged: (§1)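 MOR/DOR co-expressing CHO cells (mouse N-cMyc DOR + human MOR) exposed 20 h to drug, then washed three times with serum-free medium and preincubated 20 min at 37 °C with IBMX 500 µM. Then 10 min at 37 °C with forskolin 100 µM/IBMX 500 µM, with or without 10 µM naloxone. Read-out was cAMP by [3H]cAMP–protein kinase binding against a standard curve. Mean of n=3.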
Background: cAMP levels reflect the balance of adenylyl cyclase and phosphodiesterase activity.

Assay [3] concerns the target T1, Kappa-type opioid receptor (Homo sapiens, UniProt P41145). The assay is described as follows: Agonist activity at human kappa opioid receptor expressed in CHO cells assessed as [35S]GTPgammaS binding at 10 uM by scintillation counting analysis. The class given is functional, cell-based. The procedure, abridged:
(§2)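 Human KOR or MOR in CHO cell membranes (50 µg protein), 3 h at 25 °C, pH 7.4 Tris buffer with 100 mM NaCl, 10 mM MgCl2, 1 mM EDTA, 1 mM DTT, 0.1% BSA, GDP 40 µM and [35S]GTP-γ-S 50 pM. Stimulation = (S−B)/B×100, with Emax relative to U69,593 (KOR) or DAMGO (MOR). Curves were ten points, ≥3 experiments pooled. Antagonist Ke was taken from the shift in standard agonist EC50.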
For orientation: GTPγS is a poorly hydrolysed GTP analogue; its binding reports G protein activation.

Assay [4] has as its system Mus musculus. The experiment in a line: Antinociceptive activity in icv dosed ICR mouse assessed as warm-water tail-withdrawal latency by tail flick assay in presence of naloxone. The class given is functional, organism-based. For orientation: In hot-plate and tail-flick tests a longer latency is read as antinociception.
Assay [5] has as its system Mus musculus. The assay is described as follows: Antinociceptive activity in ICR mouse assessed as warm-water tail-withdrawal latency at 1 nmol, icv by tail flick assay. The class given is functional. The procedure, abridged: (§3)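 Male ICR mice dosed i.c.v. in 5 µL (test compounds in 100% DMSO, morphine in water) under light ether anaesthesia. Tail withdrawal from 55 °C water, 10 s cutoff, tested 10–180 min post-injection. %MPE computed against pre-drug baseline. A50 with 95% confidence limits by linear regression at time of peak effect.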

Assay [6] deals with Mus musculus. The experiment in a line: Antinociceptive activity in icv dosed ICR mouse assessed as warm-water tail-withdrawal latency by tail flick assay. The class given is functional. In outline:
as §3

The test system of assay [7] is CHO. The assay is described as follows: Activity at human MOR/mouse DOR expressed in CHO cells assessed as increase in forskolin-stimulated cAMP accumulation at 30 nM after drug exposure for 20 hrs followed by washout. The assay is classed as functional, cell-based. The procedure, abridged:
as §1

Assay [8] can be described thus: Activity at human MOR/mouse DOR expressed in CHO cells assessed as inhibition of DAMGO-mediated forskolin-stimulated cAMP accumulation at 30 nM after 20 hrs by scintillation counting analysis. The class given is functional. The procedure, abridged: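 CHO cells stably co-expressing human MOR and cMyc-tagged mouse DOR were pretreated 20 h with 30 nM drug or medium, then washed. They were preincubated 20 min with 500 µM IBMX, then given 15 min with IBMX, 100 µM forskolin and graded DAMGO at 37 °C. cAMP was measured by [3H]cAMP–protein kinase binding against a standard curve.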

The test system of assay [9] is Delta-type opioid receptor. The assay is described as follows: Agonist activity at delta opioid receptor expressed in rat/mouse NG108-15 cells assessed as [35S]GTPgammaS binding at 10 uM by scintillation counting analysis. The assay is classed as functional, cell-based. In outline: (§4)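 NG108-15 cell membranes (50 µg protein), 3 h at 25 °C, pH 7.4 Tris buffer with 100 mM NaCl, 10 mM MgCl2, 1 mM EDTA, 1 mM DTT, 0.1% BSA, GDP 40 µM and [35S]GTP-γ-S 50 pM. Nonspecific binding with 40 µM GTP-γ-S; filtration and scintillation counting. Stimulation = (S−B)/B×100, with Emax relative to DADLE. Curves were ten points, ≥3 experiments pooled. Ke was taken from the shift in standard agonist EC50.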

In assay [10] the target is T2, Mu-type opioid receptor (Homo sapiens, UniProt P35372). The assay is described as follows: Agonist activity at human mu opioid receptor expressed in CHO cells assessed as [35S]GTPgammaS binding by scintillation counting analysis relative to DAMGO. The class given is functional, cell-based. In outline: as §2
T2 sequence (P35372 whole entry): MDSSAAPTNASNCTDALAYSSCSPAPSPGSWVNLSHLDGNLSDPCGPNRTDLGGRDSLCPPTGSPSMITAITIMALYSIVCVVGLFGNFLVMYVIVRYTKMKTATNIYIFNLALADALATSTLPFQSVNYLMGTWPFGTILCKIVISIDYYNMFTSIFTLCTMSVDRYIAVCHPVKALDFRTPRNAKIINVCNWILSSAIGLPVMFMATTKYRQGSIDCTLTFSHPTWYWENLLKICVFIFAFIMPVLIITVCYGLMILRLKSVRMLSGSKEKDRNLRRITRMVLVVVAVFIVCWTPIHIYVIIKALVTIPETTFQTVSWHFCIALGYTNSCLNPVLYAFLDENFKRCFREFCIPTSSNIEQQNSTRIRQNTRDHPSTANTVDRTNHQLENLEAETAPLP
Assay [11] relates to Delta-type opioid receptor. The assay is described as follows: Antagonist activity at delta opioid receptor expressed in rat/mouse NG108-15 cells assessed as [35S]GTPgammaS binding by scintillation counting analysis. The class given is functional, cell-based. The procedure, abridged: as §4
In assay [12] the test system is Mus musculus. The experiment in a line: Antinociceptive activity in ICR mouse assessed as warm-water tail-withdrawal latency at 0.1 to 100 nmol, icv bid for 3 days relative to naive control. The assay is classed as functional.
In assay [13] the test system is Mus musculus. The assay is described as follows: Antinociceptive activity in ICR mouse assessed as warm-water tail-withdrawal latency at 10 nmol, icv by tail flick assay. The assay is classed as functional. In outline:
as §3

The subject of assay [14] is CHO. The experiment in a line: Activity at human MOR/mouse DOR expressed in CHO cells assessed as increase in forskolin-stimulated cAMP accumulation at 1 uM after drug exposure for 20 hrs followed by washout in the presence of naloxone. The assay is classed as functional, cell-based. In outline:
as §1

For assay [15], the system named is CHO. The assay is described as follows: Activity at human MOR/mouse DOR expressed in CHO cells assessed as increase in forskolin-stimulated cAMP accumulation at 1 uM after drug exposure for 20 hrs followed by washout. The assay is classed as functional, cell-based. In outline:
as §1

Assay [16] can be described thus: Activity at human MOR/mouse DOR expressed in CHO cells assessed as inhibition of DAMGO-mediated forskolin-stimulated cAMP accumulation after 20 hrs by scintillation counting analysis relative to morphine. The assay is classed as functional. The procedure, abridged:
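CHO cells stably co-expressing human MOR and N-cMyc-tagged mouse DOR, treated 20 h with drug (morphine 1 µM; test compounds 30 nM) or medium. Cells washed, 20 min in serum-free medium with 500 µM IBMX at 37 °C, then 15 min with IBMX plus 100 µM forskolin and graded DAMGO. Acid-extracted cAMP measured by [³H]cAMP protein-kinase binding competition. DAMGO EC₅₀ expressed as fold over control cells; n=3.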

In assay [17] the target is T2, Mu-type opioid receptor. The assay is described as follows: Agonist activity at human mu opioid receptor expressed in CHO cells assessed as [35S]GTPgammaS binding by scintillation counting analysis. The class given is functional, cell-based. In outline: as §2
Assay [18] can be described thus: Agonist activity at delta opioid receptor expressed in rat/mouse NG108-15 cells assessed as [35S]GTPgammaS binding by scintillation counting analysis relative to DADLE. The assay is classed as functional, cell-based. In outline: as §4
Assay [19] is filed under the species Homo sapiens. The experiment in a line: Selectivity ratio of Ki for human kappa opioid receptor to Ki for human delta opioid receptor.
The species named for assay [20] is Homo sapiens. The assay is described as follows: Selectivity ratio of Ki for human mu opioid receptor to Ki for human delta opioid receptor.
The target in assay [21] is T1, Kappa-type opioid receptor. The experiment in a line: Displacement of [3H]U69,593 from human kappa opioid receptor expressed in CHO cells by scintillation counting analysis. The class given is cell-based.
Assay [22] has as its target T2, Mu-type opioid receptor. The assay is described as follows: Displacement of [3H]DAMGO from human mu opioid receptor expressed in CHO cells by scintillation counting analysis. The class given is cell-based.
Assay [23] concerns the target T3, Delta-type opioid receptor (Homo sapiens, UniProt P41143). The assay is described as follows: Displacement of [3H]DADLE from human delta opioid receptor expressed in CHO cells by scintillation counting analysis. The assay is classed as cell-based.
The next assay can be described thus: cells. The following applies: CHO, 20 h.
The target in assay [24] is T1, Kappa-type opioid receptor. The experiment in a line: Binding affinity to kappa opioid receptor by radioligand binding assay.
Assay [25] concerns the target T2, Mu-type opioid receptor. The assay is described as follows: Binding affinity to mu opioid receptor by radioligand binding assay.
Assay [26] deals with T3, Delta-type opioid receptor. The experiment in a line: Binding affinity to delta opioid receptor by radioligand binding assay. In outline: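 Membranes from CHO cells stably expressing human DOR; [³H]DADLE at ~2 nM, displaced by 10 drug concentrations. Incubated 2 h at 25 °C in 50 mM Tris-HCl pH 7.4 with protease inhibitors, ~30 µg protein; triplicates; filtration and scintillation counting. Nonspecific binding defined with 20 µM levallorphan. Three experiments pooled and fitted for IC50.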

T1 sequence (P41145 whole entry): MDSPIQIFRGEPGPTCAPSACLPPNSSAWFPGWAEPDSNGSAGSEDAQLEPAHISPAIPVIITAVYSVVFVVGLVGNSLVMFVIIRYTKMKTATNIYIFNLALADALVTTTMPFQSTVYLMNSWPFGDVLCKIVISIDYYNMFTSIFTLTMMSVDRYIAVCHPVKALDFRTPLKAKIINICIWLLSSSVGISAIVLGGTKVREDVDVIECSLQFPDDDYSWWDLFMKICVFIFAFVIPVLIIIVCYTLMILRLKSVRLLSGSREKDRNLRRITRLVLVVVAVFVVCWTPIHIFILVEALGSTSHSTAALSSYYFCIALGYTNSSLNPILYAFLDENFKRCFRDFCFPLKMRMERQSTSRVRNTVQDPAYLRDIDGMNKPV
T3 sequence (P41143 whole entry): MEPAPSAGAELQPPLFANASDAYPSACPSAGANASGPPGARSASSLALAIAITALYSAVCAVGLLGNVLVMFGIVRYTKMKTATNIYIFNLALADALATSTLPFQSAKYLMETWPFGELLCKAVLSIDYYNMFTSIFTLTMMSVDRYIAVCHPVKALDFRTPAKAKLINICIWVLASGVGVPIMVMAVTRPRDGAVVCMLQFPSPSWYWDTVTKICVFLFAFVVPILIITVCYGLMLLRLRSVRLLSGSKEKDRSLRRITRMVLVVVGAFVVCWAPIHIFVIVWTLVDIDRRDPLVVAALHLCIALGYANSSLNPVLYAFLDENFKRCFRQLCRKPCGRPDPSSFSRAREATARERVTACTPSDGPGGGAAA

In the case of `Oc1ccc2c3c1O[C@H]1c4ncc(-c5ccc(Cl)cc5)cc4C[C@@]4(OCCCc5ccccc5)[C@@H](C2)N(CC2CC2)CC[C@]314`, the A50 worked out at 2.78 nmol with Mus musculus [1] and 0.35 nmol with Mus musculus [6]. The result (in the assay on CHO [2]; in assay [3]; in the assay on Mus musculus [4]; in the assay on CHO [7]; in assay [9]) was inactive. Further, in the assay with Mus musculus [5], the “%max” value is 75%. In addition, the Activity entry with Mus musculus [6] is “Dose-dependent effect”. Besides, the Emax at 0.03 µM in assay [8] was 40%. Besides, at Mu-type opioid receptor [10], the maximum response (Emax) worked out at 72%. Moreover, in assay [11], the Ke worked out at 0.091 nM.
Turning to `CN1CC[C@]23c4c5ccc(O)c4O[C@H]2[C@@H](O)C=C[C@H]3[C@H]1C5` [MORPHINE], the A50 was determined as 19.04 nmol in the assay on Mus musculus [1] and 0.43 nmol in the assay with Mus musculus [6]. Further, the “fold change (FC)” value in the assay with Mus musculus [12] is recorded as 44. For the same compound, the “%max” value with Mus musculus [13] was 100%. The result with CHO [14] and in the assay on CHO [15] was Active.
Regarding `CN1CC[C@]23c4c5ccc(O)c4O[C@H]2c2ncc(-c4ccc(Cl)cc4)cc2C[C@@]3(OCCCc2ccccc2)[C@H]1C5`, the outcome with CHO [2] and in the assay with CHO [7] was Active. Besides, the outcome (in assay [3]; in the assay on Mus musculus [4]) was inactive. In addition, the “%max” value with Mus musculus [5] is 92%. Besides, the A50 in the assay with Mus musculus [6] was 0.23 nmol. Moreover, in the assay with Mus musculus [6], the Activity entry was “Dose-dependent effect”. Moreover, in assay [8], the Emax at 0.03 µM was found to be 20%. Besides, the “fold change (FC)” value in [16] came to 7. For the same compound, the values for the Emax (at Mu-type opioid receptor [10]; in assay [18]) were 125% and 85%, respectively. The EC50 on Mu-type opioid receptor [17] turned out to be 2.15 nM; in the assay “cells”, 0.34 nM. Moreover, the Ratio Ki is 1.5 in the assay listed under Homo sapiens [19] and 0.52 in the assay listed under Homo sapiens [20]. Further, the Ki in [21] turned out to be 1.53 nM; on Mu-type opioid receptor [22], 0.54 nM; in [23], 1.04 nM.
Take `CN1CC[C@]23c4c5ccc(O)c4O[C@H]2c2ncc(-c4ccc(Cl)cc4)cc2C[C@@]3(O)[C@H]1C5`: the Ki in assay [24] was found to be 468 nM; at Mu-type opioid receptor [25], 230 nM; in assay [26] it was 3.9 nM.
In the same order, the values of `Oc1ccc2c3c1O[C@H]1c4ncc(-c5ccc(Cl)cc5)cc4C[C@@]4(O)[C@@H](C2)N(CC2CC2)CC[C@]314` are 20 nM, 51 nM and 2.2 nM.
